For 41 compounds, inhibition results are on record in PubChem BioAssay AID720574 (Broad Institute, 2013).

Where “and” joins values, the source holds several entries; their conditions need not be identical. Equal entries are not always repeated. About 140 (0.15%) of roughly 96,000 compounds were called active.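 Rule for the calls: active = mean replicate inhibition above about 25%, with at least 55% of replicates also reaching it (limit read from the data, passing the limit was not always enough); inconclusive = only one of those two conditions met; inactive = neither condition met.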 For the sample, actives were picked, then their nearest neighbours and some compounds at random. A structure can be active in one record and inactive in another.

Sequence of Lysine-specific demethylase 4C (Homo sapiens) (Q9H3R0 2-372 limits assumed): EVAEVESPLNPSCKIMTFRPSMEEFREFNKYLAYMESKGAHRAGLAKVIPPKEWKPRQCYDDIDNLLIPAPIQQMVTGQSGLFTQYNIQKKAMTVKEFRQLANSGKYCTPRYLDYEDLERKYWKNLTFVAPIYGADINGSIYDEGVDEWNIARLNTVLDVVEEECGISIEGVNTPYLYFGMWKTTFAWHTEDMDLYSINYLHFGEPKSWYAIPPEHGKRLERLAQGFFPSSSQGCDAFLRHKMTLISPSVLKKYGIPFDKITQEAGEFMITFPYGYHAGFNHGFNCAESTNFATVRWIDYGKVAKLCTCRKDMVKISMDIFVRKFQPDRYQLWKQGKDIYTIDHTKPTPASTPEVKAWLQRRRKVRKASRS

This test has as its target Lysine-specific demethylase 4C (Homo sapiens) (UniProt Q9H3R0). Put plainly: inhibitors of GASC-1 (KDM4C) histone demethylase, primary screen, biochemical, single concentration HTS (AID 720574). The conditions noted are these: GST-KDM4C 2-372, H3K9me3 peptide, LANCE TR-FRET; at 12.5 µM; stronger effect = higher value. In a few lines: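 System: N-terminal GST-fused human GASC-1 (KDM4C) fragment, residues 2-372; amount: enzyme final amount 10 nM; incubation: reaction 30 min RT, detection step 1 h RT; medium: HEPES buffer, pH 7.5, plus ascorbate; technique: LANCE TR-FRET, Eu antibody, ULight-streptavidin, EDTA, ex 340 nm, em 618/671 nm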
On to `O=C(NC[C@@H]1N[C@@H](CO)[C@H]1c1ccc(-c2cccnc2)cc1)c1cccc(F)c1`, for which the inhibition was -0.99% (inactive). On to `C/C=C/c1ccc2c(c1)O[C@@H](CN(C)C(=O)NC1CCCC1)[C@@H](C)CN([C@H](C)CO)S2(=O)=O`, for which the inhibition is 0.88% (inactive). For `CO[C@H]1CN(C)C(=O)c2ccc(NC(=O)NC(C)C)cc2OC[C@@H](C)N(C(=O)CN(C)C)C[C@H]1C` the value was 0.223% (inactive); for `Cc1noc(C)c1NC(=O)N(C)C[C@@H]1OCCCC[C@H](C)Oc2ccc(NC(=O)c3ccccc3)cc2C(=O)N([C@@H](C)CO)C[C@@H]1C`, 1.18% (inactive); for `Cc1ccc(S(=O)(=O)N(C)C[C@@H]2OCCCC[C@@H](C)Oc3ccc(NC(=O)Nc4ccc(C(F)(F)F)cc4)cc3C(=O)N([C@@H](C)CO)C[C@@H]2C)cc1`, 1.16% (inactive). `CS(=O)(=O)N1CC2(C1)[C@H](c1ccccc1)[C@@H](CO)N2C(=O)c1ccccc1`: the inhibition is -0.995% (inactive).

Take `O=C(C1CCCCC1)N1C[C@@H]2N[C@H](C1)C2c1ccc(-c2cccc(F)c2)cc1` (stereo partly specified): the inhibition was 4.43% (inactive) and 0.21% (inactive). For the compound `CO[C@H]1CN(C)C(=O)c2ccc(NC(C)=O)cc2OC[C@H](C)N(C(=O)Cc2ccccn2)C[C@@H]1C`, the inhibition was 0.463% (inactive).

For the compound `COCc1cn(CC[C@@H]2CC[C@@H](NC(=O)Cc3cccnc3)[C@@H](CO)O2)nn1`, the inhibition is 1.27% (inactive). For `CO[C@H]1CN(C)C(=O)c2ccc(NC(=O)C3CC3)cc2OC[C@H](C)N(CCc2ccccc2)C[C@@H]1C` the value was 0.468% (inactive). For `C/C=C/c1ccc([C@H]2[C@@H](CO)N(C(C)=O)[C@H]2CN(C)S(C)(=O)=O)cc1` the value was 1.96% (inactive); for `COc1ccccc1S(=O)(=O)N[C@H]1CC[C@@H](CC(=O)NCc2cc(F)cc(F)c2)O[C@H]1CO`, -1.06% (inactive).

In the case of `C[C@H](CO)N1C[C@H](C)[C@@H](CN(C)C(=O)c2ccncc2)Oc2cc(/C=C/c3ccccc3)ccc2S1(=O)=O`, the inhibition is -4.23% (inactive).

As for `CCC(=O)N[C@H]1CC[C@@H](CC(=O)NCC2CC2)O[C@@H]1CO`, the inhibition was -0.369% (inactive). Regarding `O=C(C[C@H]1CC[C@H]2[C@@H](COC[C@H](O)CN2S(=O)(=O)c2cccc(F)c2)O1)NC1CCC1`, the inhibition is 0.711% (inactive).

On to `O=C(NCC[C@H]1CC[C@@H](NC(=O)C2CC2)[C@H](CO)O1)c1ccc(F)cc1`, for which the inhibition is -0.983% (inactive). To `Cc1ccccc1-c1ccc(C2[C@@H]3CN(C(=O)C4CCCCC4)C[C@H]2N3)cc1` (stereo partly specified) belongs 40% (active) and 1.58% (inactive).

On to `CCC(=O)N(C)C[C@H]1Oc2ncc(-c3ccccc3OC)cc2C(=O)N([C@H](C)CO)C[C@H]1C`, for which the inhibition was 17.4% (inactive). For `Cc1ccc(S(=O)(=O)NCC[C@H]2CC[C@H](NC(=O)c3ccccn3)[C@H](CO)O2)cc1` the value was -1.29% (inactive). For `CN1c2ccc(-c3cccc(F)c3)cc2[C@H]2[C@H](CCN2C(=O)C2CCCC2)[C@@H]1CO` the value was 5.91% (inactive); for `C[C@H](CO)N1C[C@H](C)[C@H](CN(C)Cc2ccncc2)Oc2ncc(C#CCC3CCCCC3)cc2C1=O`, 2.4% (inactive). As for `O=C(NC1CCCC1)[C@H]1[C@H](CO)[C@H]2Cn3c(ccc(-c4ccccc4)c3=O)[C@H]2N1CCc1ccccc1`, the inhibition is 3.27% (inactive). For `O=C(c1ccccn1)N1CC2(C1)[C@@H](c1ccccc1)[C@@H](CO)N2C(=O)C1CCC1` the value was -1.3% (inactive). To `CC(C)NC(=O)N[C@H]1CC[C@@H](CCNC(=O)C2CCC2)O[C@@H]1CO` belongs -2.41% (inactive).

Turning to `CC(C)NC(=O)N[C@@H]1CC[C@@H](CCNS(=O)(=O)Cc2ccccc2)O[C@@H]1CO`, the inhibition is -0.501% (inactive).

On to `COc1ccc2c3c(n(C)c2c1)[C@H](CO)N(Cc1ccc(F)cc1)CC31CN(CC2CCOCC2)C1`, for which the inhibition is -0.66% (inactive). As for `O=C(Cc1cccnc1)N1CC(=O)N2[C@@H](CO)[C@@H](c3ccc(C#CC4CCCCC4)cc3)[C@@H]2C1`, the inhibition was -0.852% (inactive).

Regarding `COc1ccc(S(=O)(=O)Nc2ccc3c(c2)C(=O)N([C@@H](C)CO)C[C@H](C)[C@@H](CN(C)C(=O)NC(C)C)OCCCC[C@H](C)O3)cc1`, the inhibition is 0.601% (inactive). As to `CN(C)CC(=O)N1CC2(C1)[C@H](c1ccccc1)[C@@H](CO)N2C(=O)C1CCCCC1`, the inhibition is -0.237% (inactive). For `COCC(=O)NC[C@@H]1[C@@H](c2ccc(C3=CCCC3)cc2)[C@@H](CO)N1C(C)=O` the value was 3.61% (inactive); for `O=C(C[C@@H]1CC[C@@H]2[C@H](COC[C@H](O)CN2Cc2cccc(C(F)(F)F)c2)O1)NCc1ccc(F)cc1`, 3.72% (inactive); for `CO[C@H]1CN(C)C(=O)c2ccc(NS(=O)(=O)c3ccccc3)cc2OC[C@@H](C)N(Cc2nccs2)C[C@@H]1C`, 0.175% (inactive). As to `COCC(=O)Nc1ccc2c(c1)[C@H]1C[C@@H](CC(=O)NCc3ccccc3F)O[C@H](CO)[C@H]1O2`, the inhibition was 1.67% (inactive). For `C[C@@H]1CN([C@@H](C)CO)S(=O)(=O)c2ccc(C#Cc3ccc(F)cc3)cc2O[C@@H]1CN(C)CC1CC1` the value was -2.29% (inactive); for `O=C(C[C@H]1C=C[C@H](NC(=O)C2CCC2)[C@H](CO)O1)NCCCN1CCOCC1`, 1.01% (inactive).

As to `O=C(C[C@@H]1C=C[C@H](NC(=O)CN2CCOCC2)[C@@H](CO)O1)NC1CCC1`, the inhibition is -2.2% (inactive).

Consider `COc1ccc(S(=O)(=O)N[C@@H]2CC[C@@H](CC(=O)N3CCC(Cc4ccccc4)CC3)O[C@@H]2CO)cc1`, for which the inhibition was -0.232% (inactive).

In the case of `CCS(=O)(=O)Nc1ccc2c(c1)C(=O)N(C)[C@H]1CC[C@@H](CC(=O)N3CCCCC3)O[C@H]1CO2`, the inhibition is -0.234% (inactive).

On to `C[C@H](CO)N1C[C@H](C)[C@H](CN(C)C(=O)C2CC2)Oc2cc(-c3cccnc3)ccc2S1(=O)=O`, for which the inhibition is 0.237% (inactive). For `CN(C)C(=O)[C@@H]1[C@@H](CO)[C@@H]2Cn3c(ccc(C4=CCCC4)c3=O)[C@H]1N2Cc1ccccn1` the value was 1.36% (inactive); for `O=C(Cc1ccncc1)N1CC[C@@H]2[C@@H](CO)Nc3ccc(C4=CCCCC4)cc3[C@@H]21`, 0.328% (inactive).
